We go through 16 compounds from ChEMBL document CHEMBL2396596, “Anthraquinone derivatives from Rumex plants and endophytic Aspergillus fumigatus and their effects on diabetic nephropathy” (Bioorg Med Chem Lett, 2013).

Series [1] in a line: Cytotoxicity against rat HBZY-1 cells assessed as cell viability at 10 uM after 48 hrs by MTT assay. The note with it: hbzy-1, 48 h. It is filed as cell-based. An outline of the steps: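 Cells were seeded at 10⁴ per well and held in serum-free medium for 24 h. They were exposed to compound at 10 μM, or left without it, for 48 h. MTT (5 mg/mL stock) was added for 4 h at 37 °C, the formazan was dissolved in DMSO, and A570 was read. Values were normalized to control-medium cells.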
(Tetrazolium dyes change colour on reduction, which living cells bring about.)

Series [2] is described as follows: Antidiabetic nephropathic activity in rat HBZY-1 cells assessed as inhibition of high concentration glucose-induced fibronectin production at 10 uM treated 1 hr before glucose challenge measured after 24 hrs by ELISA. It is filed as functional, cell-based. The procedure, abridged: (§1)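 HBZY-1 rat mesangial cells (passages 3–10) were grown in DMEM with 5.6 mM glucose, 20% FCS and 10 mM HEPES. At 80% confluence they were arrested in 0.5% FCS for 24 h, then pretreated with compound for 1 h and stimulated with high glucose (25 mM) for 24 h. Supernatant IL-6, fibronectin or collagen IV was measured by sandwich ELISA, normalized to total cell protein (BCA), and compared by ANOVA.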
(In general: ELISA stands for enzyme-linked immunosorbent assay.)

A short description of series [3]: Antidiabetic nephropathic activity in rat HBZY-1 cells assessed as inhibition of high concentration glucose-induced IL-6 production at 10 uM treated 1 hr before glucose challenge measured after 24 hrs by ELISA. It is filed as functional, cell-based. An outline of the steps: as §1
Series [4] can be described thus: Antidiabetic nephropathic activity in rat HBZY-1 cells assessed as inhibition of high concentration glucose-induced collagen-4 production at 10 uM treated 1 hr before glucose challenge measured after 24 hrs by ELISA. The class given is functional, cell-based. The procedure, abridged: as §1
Series [5] in a line: Antidiabetic nephropathic activity in rat HBZY-1 cells assessed as inhibition of high concentration glucose-induced IL-6 production at 35 uM treated 1 hr before glucose challenge measured after 24 hrs by ELISA. The class given is functional, cell-based. An outline of the steps:
as §1

Series [6] is described as follows: Antidiabetic nephropathic activity in rat HBZY-1 cells assessed as inhibition of high concentration glucose-induced IL-6 production at 88 uM treated 1 hr before glucose challenge measured after 24 hrs by ELISA. It is filed as functional, cell-based.

Activity calls are given as the source filed them. The rule behind the calls is not given here.

Take `Cc1cc(O)c2c(c1)C(=O)c1cc(O)cc(O)c1C2=O` [EMODIN]: the Activity result in series [1] is given as “Non-toxic”. For the same compound, the inhibition entry in series [2], in series [3] and in series [4] was “Active” throughout.
For the compound `COc1cc(O)c2c(c1)[C@](O)([C@@H]1O[C@H](CO)[C@@H](O)[C@H](O)[C@H]1O)c1cc(C)cc(O)c1C2=O`, the inhibition entry in series [3] is “Active”.
Same read-out and setting: the result for `CC(=O)OC[C@H]1O[C@@H](Oc2cc(O)cc3c2C(=O)c2c(O)cc(C)cc2C3=O)[C@H](O)[C@@H](O)[C@@H]1O` reads “Active”; that for `COc1cc(C)cc2c1C(=O)c1c(O)cc(O)cc1C2=O`, “Active”.
With `Cc1cc(O[C@@H]2O[C@H](CO)[C@@H](O)[C@H](O)[C@H]2O)c(C(=O)c2c(O)cccc2O)c(C(=O)O)c1`, the Activity result in series [1] is reported as “Non-toxic”. The inhibition result in series [2], in series [3] and in series [4] was “Active” each time.
Regarding `COC(=O)C1=CC(=O)C=C(OC)C12Oc1cc(C)cc(OC)c1C2=O` (stereo unspecified) [TRYPACIDIN], the Activity result in series [1] is reported as “Non-toxic”. Moreover, the inhibition entry in series [2], in series [3] and in series [4] was “Active” each time.
For `COc1cc(O)c2c(c1)[C@@](O)([C@@H]1O[C@H](CO)[C@@H](O)[C@H](O)[C@H]1O)c1cc(C)cc(O)c1C2=O`, the Activity entry in series [1] was “Non-toxic”. In addition, the inhibition result in series [2], in series [3] and in series [4] was “Active” throughout.
In the case of `COc1cc(O)cc2c1C(=O)c1c(O)cc(C)cc1C2=O` [QUESTIN], the Activity result in series [1] is on record as “Non-toxic”. Moreover, the inhibition entry in series [2], in series [3] and in series [4] was “Active” each time.
As for `O=C(O)c1cc(O)c2c(c1)C(=O)c1cccc(O)c1C2=O`, the inhibition entry in series [5] is “inactive”. Further, in series [6], the inhibition result was “Active”.
On to `O=C1c2cccc(O)c2C(=O)c2c(O)cc(CO)cc21`, for which the inhibition result in series [3] was “Active”.
On to `COc1cc(O)c2c(c1)C(=O)c1cc(C)cc(O)c1C2=O` [PHYSCION], for which the Activity entry in series [1] is listed as “Non-toxic”. The inhibition entry in series [2], in series [3] and in series [4] was “Active” each time.
Regarding `COC(=O)c1cc(O)cc(OC)c1C(=O)c1c(O)cc(C)cc1OC`, the Activity entry in series [1] was “Non-toxic”. Moreover, the inhibition entry in series [2], in series [3] and in series [4] was “Active” in each case.
`Cc1cc(O)c2c(c1)[C@@](O)([C@@H]1O[C@H](CO)[C@@H](O)[C@H](O)[C@H]1O)c1cc(O)cc(O)c1C2=O`: the Activity entry in series [1] is “Non-toxic”. The inhibition result in series [2] and in series [4] was “Active” each time.
For the compound `Cc1cc(O)c2c(c1)C(=O)c1cc(O)cc(O[C@@H]3O[C@H](CO)[C@@H](O)[C@H](O)[C@H]3O)c1C2=O`, the inhibition result in series [3] is “Active”.
Regarding `Cc1cc(O)c2c(c1)C(=O)c1cccc(O)c1C2=O` [CHRYSOPHANOL], in series [1], the Activity entry was “Non-toxic”. In addition, the inhibition entry in series [2], in series [3] and in series [4] was “Active” in each case.
For `COC(=O)c1c(OC)c(O)cc(OC)c1C(=O)c1c(O)cc(C)cc1OC` [ASPERFUMIN], in series [1], the Activity result is given as “Non-toxic”. Besides, the inhibition entry in series [2], in series [3] and in series [4] was “Active” in each case.
